Laboratory results as given in PMC3270116 (Analytical Biochemistry, 2011).
“Also recorded” adds a separate entry of the source. Each block holds one compound with its values, some of them ahead of it.

What was measured:
[1] = target: T1, serine racemase (SR) in C6 cells (Rattus norvegicus, UniProt Q76EQ0); experiment: CE-LIF measurement of intra-cellular D-Ser production in C6 cells; type: cell-based; details: for intra-cellular D-Ser production: 36 h, C6, n = 3
T1 sequence (Q76EQ0 1-333): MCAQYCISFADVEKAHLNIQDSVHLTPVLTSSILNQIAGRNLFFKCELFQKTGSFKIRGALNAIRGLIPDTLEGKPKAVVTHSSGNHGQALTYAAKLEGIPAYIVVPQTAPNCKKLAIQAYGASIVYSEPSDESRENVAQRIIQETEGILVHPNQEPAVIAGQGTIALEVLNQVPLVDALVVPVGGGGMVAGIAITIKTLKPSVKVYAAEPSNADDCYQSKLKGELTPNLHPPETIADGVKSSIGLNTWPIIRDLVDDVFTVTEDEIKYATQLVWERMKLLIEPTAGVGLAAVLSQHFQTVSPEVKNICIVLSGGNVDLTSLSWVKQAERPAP
Summary of the method: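 C6 cells in DMEM with L-Gln, 10% FBS and 1% penicillin/streptomycin were grown at 37 °C in 5% CO2 to >70% confluence. They were then incubated for 36 h in medium with substrate amino acid (0–20 mM) or inhibitor amino acid (0–8 mM), in triplicate. ACN extracts with D-Arg internal standard were FITC-labelled, then run by CE-LIF in 0.5 mM HP-β-CD/80 mM borate, pH 9.3. D-Ser was quantified by area ratio to FITC-D-Arg.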

[2] = target: purified recombinant human SR; details: cited from earlier work
[3] = target: T2, serine racemase (SR) in 1321N1 cells (Homo sapiens, UniProt Q9GZT4); experiment: CE-LIF measurement of intra-cellular D-Ser production in 1321N1 cells; type: cell-based; details: for intra-cellular D-Ser production: 36 h, 1321N1, n = 3
T2 sequence (Q9GZT4 1-340): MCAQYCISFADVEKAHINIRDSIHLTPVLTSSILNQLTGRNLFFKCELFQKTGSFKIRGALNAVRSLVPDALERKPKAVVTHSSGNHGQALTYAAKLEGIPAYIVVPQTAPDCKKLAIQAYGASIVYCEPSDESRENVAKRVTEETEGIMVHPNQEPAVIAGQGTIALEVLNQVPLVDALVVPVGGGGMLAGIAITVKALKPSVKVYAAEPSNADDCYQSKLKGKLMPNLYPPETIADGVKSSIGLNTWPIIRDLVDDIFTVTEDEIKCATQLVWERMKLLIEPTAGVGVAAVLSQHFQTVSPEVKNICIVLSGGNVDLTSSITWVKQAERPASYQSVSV
Summary of the method: (§1)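 PC-12 cells were kept in RPMI-1640 with 10% horse serum and 5% FBS, and 1321N1 cells in DMEM with 10% FBS. […] Pellets were spiked with D-Arg internal standard, ACN-extracted, dried and FITC-labelled. CE-LIF used 0.5 mM HP-β-CD in 80 mM borate, pH 9.3.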

[4] = target: T3, serine racemase (SR) in HepG2 cells (Homo sapiens, UniProt Q9GZT4); experiment: CE-LIF measurement of intra-cellular D-Ser production in HepG2 cells; type: cell-based; details: for intra-cellular D-Ser production: 36 h, HepG2, n = 3
T3 sequence (Q9GZT4 1-340): T2 sequence (Q9GZT4 1-340)
Summary of the method: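 Medium for HepG2 was EMEM with 1% L-Gln, 10% FBS, 1% sodium pyruvate and 1% penicillin/streptomycin. Cells at >70% confluence (37 °C, 5% CO2) were exposed for 36 h to medium with substrate amino acid (0–20 mM) or inhibitor amino acid (0–8 mM), in triplicate. Cell extracts in ACN with D-Arg internal standard were FITC-derivatized. CE-LIF used 0.5 mM HP-β-CD in 80 mM borate, pH 9.3, with D-Ser quantified against FITC-D-Arg.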

[5] = test system: SR purified from mouse brain; details: cited from earlier work
[6] = target: T4, serine racemase (SR) in PC-12 cells (Rattus norvegicus, UniProt Q76EQ0); experiment: CE-LIF measurement of intra-cellular D-Ser production in PC-12 cells; type: cell-based; details: for intra-cellular D-Ser production: 36 h, PC-12, n = 3
T4 sequence (Q76EQ0 1-333): T1 sequence (Q76EQ0 1-333)
Summary of the method: as §1

[7] = test system: SR protein (monomer and dimer) in PC-12 cells; experiment: Western blot of SR protein expression in PC-12 cells; type: cell-based, rat; details: 36-h treatment; for expression of the SR dimer relative to control: normalized to β-actin, n=2
Summary of the method: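 Lysates were BCA-assayed, and 20 μg protein per lane was run on reducing 4–12% SDS-PAGE and moved to PVDF. Blots were blocked in 5% milk, probed with a […] SR antibody, then an HRP secondary, and detected by ECL. Bands were quantified by densitometry, normalised to β-actin, n=2.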

primary microglia = details: LPS 100 ng/ml; cited from earlier work

reduction in intra-cellular D-Ser concentrations ([1]; C6, Gly 0.25 to 8.0 mM added to incubation buffer): 97%
intra-cellular D-Ser production ([1]; Gly 0.25 mM in media): 3.74 ± 0.12
intra-cellular D-Ser production ([1]; Gly 0.50 mM in media): 3.49 ± 0.17
intra-cellular D-Ser production ([1]; Gly 1.0 mM in media): 3.15 ± 0.13
intra-cellular D-Ser production ([1]; Gly 2.0 mM in media): 1.69 ± 0.14
intra-cellular D-Ser production ([1]; Gly 4.0 mM in media): 0.51 ± 0.11
intra-cellular D-Ser production ([1]; Gly 6.0 mM in media): 0.41 ± 0.07
intra-cellular D-Ser production ([1]; Gly 8.0 mM in media): 0.11 ± 0.07
reduction in intra-cellular D-Ser concentrations ([3]; 1321N1, Gly 0.25 to 8.0 mM added to incubation buffer): 35%
intra-cellular D-Ser production ([3]; Gly 0.25 mM in media): 9.05 ± 2.48
intra-cellular D-Ser production ([3]; Gly 0.50 mM in media): 8.34 ± 2.16
intra-cellular D-Ser production ([3]; Gly 1.0 mM in media): 7.38 ± 2.01
intra-cellular D-Ser production ([3]; Gly 2.0 mM in media): 6.69 ± 1.80
intra-cellular D-Ser production ([3]; Gly 4.0 mM in media): 6.53 ± 1.98
intra-cellular D-Ser production ([3]; Gly 6.0 mM in media): 6.32 ± 1.83
intra-cellular D-Ser production ([3]; Gly 8.0 mM in media): 6.29 ± 1.04
IC50 ([3]; read-out: IC50 for the Gly inhibition of SR, 1321N1, 36 h, n = 3): 0.68 ± 0.15 mM
intra-cellular D-Ser production ([4]; Gly 0.25 mM in media): 14.96 ± 0.91
intra-cellular D-Ser production ([4]; Gly 0.50 mM in media): 13.85 ± 0.22
intra-cellular D-Ser production ([4]; Gly 1.0 mM in media): 10.88 ± 0.17
intra-cellular D-Ser production ([4]; Gly 2.0 mM in media): 10.77 ± 0.14
intra-cellular D-Ser production ([4]; Gly 4.0 mM in media): 10.31 ± 0.32
intra-cellular D-Ser production ([4]; Gly 6.0 mM in media): 8.60 ± 0.12
intra-cellular D-Ser production ([4]; Gly 8.0 mM in media): 7.78 ± 0.27
intra-cellular D-Ser production ([6]; Gly 0.25 mM in media): 15.91 ± 1.72
intra-cellular D-Ser production ([6]; Gly 0.50 mM in media): 13.86 ± 2.02
intra-cellular D-Ser production ([6]; Gly 1.0 mM in media): 11.59 ± 2.43
intra-cellular D-Ser production ([6]; Gly 2.0 mM in media): 8.30 ± 0.51
intra-cellular D-Ser production ([6]; Gly 4.0 mM in media): 7.82 ± 0.49
intra-cellular D-Ser production ([6]; Gly 6.0 mM in media): 4.64 ± 1.36
intra-cellular D-Ser production ([6]; Gly 8.0 mM in media): 2.72 ± 0.44
decrease in intra-cellular D-Ser ([6]; PC-12, 6 mM Gly): 77%
IC50 ([6]; read-out: IC50 for the Gly inhibition of SR, PC-12, 36 h, n = 3): 1.24 ± 0.39 mM
Compound: NCC(=O)O [Gly, glycine]
Ki [2]: 0.37 mM
reduction in the D-Ser production ([5]; 2 mM Gly in incubation media): 80%
Ki ([5]; competitive inhibitor): 0.15 mM
SR dimer or SR monomer expression relative to control ([7]; PC-12, Gly 6 mM): neither of these treatments produced a significant change; also recorded: without causing a significant change

EC50 [1]: 9.37 ± 0.17 mM
increase in intra-cellular D-Ser levels ([1]; C6, L-Ser 2.0 to 20.0 mM added to incubation buffer): 533%
intra-cellular D-Ser production ([1]; L-Ser 2 mM in media): 2.91 ± 0.17
intra-cellular D-Ser production ([1]; L-Ser 4 mM in media): 3.05 ± 0.08
intra-cellular D-Ser production ([1]; L-Ser 6 mM in media): 3.60 ± 0.14
intra-cellular D-Ser production ([1]; L-Ser 8 mM in media): 7.17 ± 0.27
intra-cellular D-Ser production ([1]; L-Ser 10 mM in media): 10.63 ± 0.45
intra-cellular D-Ser production ([1]; L-Ser 15 mM in media): 15.64 ± 0.10
intra-cellular D-Ser production ([1]; L-Ser 20 mM in media): 16.07 ± 0.16
EC50 [3]: 9.16 ± 0.27 mM
intra-cellular D-Ser production ([3]; L-Ser 2 mM in media): 8.13 ± 0.14
intra-cellular D-Ser production ([3]; L-Ser 4 mM in media): 9.26 ± 1.00
intra-cellular D-Ser production ([3]; L-Ser 6 mM in media): 9.46 ± 0.87
intra-cellular D-Ser production ([3]; L-Ser 8 mM in media): 9.54 ± 0.82
intra-cellular D-Ser production ([3]; L-Ser 10 mM in media): 19.57 ± 0.77
intra-cellular D-Ser production ([3]; L-Ser 15 mM in media): 21.94 ± 0.18
intra-cellular D-Ser production ([3]; L-Ser 20 mM in media): 22.31 ± 1.27
EC50 [4]: 7.87 ± 2.09 mM
increase in intra-cellular D-Ser levels ([4]; HepG2, L-Ser 2.0 to 20.0 mM added to incubation buffer): 50%
intra-cellular D-Ser production ([4]; L-Ser 2 mM in media): 15.48 ± 0.26
intra-cellular D-Ser production ([4]; L-Ser 4 mM in media): 16.21 ± 0.21
intra-cellular D-Ser production ([4]; L-Ser 6 mM in media): 17.53 ± 1.70
intra-cellular D-Ser production ([4]; L-Ser 8 mM in media): 18.50 ± 1.48
intra-cellular D-Ser production ([4]; L-Ser 10 mM in media): 20.10 ± 0.50
intra-cellular D-Ser production ([4]; L-Ser 15 mM in media): 21.81 ± 0.35
intra-cellular D-Ser production ([4]; L-Ser 20 mM in media): 26.28 ± 0.25
EC50 [6]: 5.41 ± 0.76 mM
intra-cellular D-Ser production ([6]; L-Ser 2 mM in media): 16.48 ± 1.72
intra-cellular D-Ser production ([6]; L-Ser 4 mM in media): 21.97 ± 2.48
intra-cellular D-Ser production ([6]; L-Ser 6 mM in media): 29.51 ± 4.93
intra-cellular D-Ser production ([6]; L-Ser 8 mM in media): 31.46 ± 0.07
intra-cellular D-Ser production ([6]; L-Ser 10 mM in media): 36.49 ± 1.64
intra-cellular D-Ser production ([6]; L-Ser 15 mM in media): 38.01 ± 0.50
intra-cellular D-Ser production ([6]; L-Ser 20 mM in media): 39.13 ± 0.36
Compound: N[C@@H](CO)C(=O)O [L-Ser, L-serine]
Km ([2]; read-out: Km for L-Ser): 4 mM
Km ([5]; read-out: Km for L-Ser): 18 mM
SR dimer or SR monomer expression relative to control ([7]; PC-12, L-Ser 10 mM): neither of these treatments produced a significant change; also recorded: without causing a significant change

Compound: lipopolysaccharide [LPS]
D-Ser levels in the incubation media (primary microglia): increased
expression of the dimeric form of SR (primary microglia): increased
increase in intra-cellular D-Ser concentration ([6]; PC-12, LPS 10 ng/ml in incubation media): 2.5 fold
increase in intra-cellular D-Ser concentration ([6]; PC-12, LPS 100 ng/ml in incubation media): 3.5 fold
expression of the SR dimer relative to control ([7]; PC-12, LPS 10 ng/ml): 1.2 fold
expression of the SR dimer relative to control ([7]; PC-12, LPS 100 ng/ml): 1.6 fold
